This note sets out measurements from ChEMBL document CHEMBL3992553, “New nitrofurans amenable by isocyanide multicomponent chemistry are active against multidrug-resistant and poly-resistant Mycobacterium tuberculosis” (Bioorg Med Chem, 2017).

Molecules are shown by their SMILES. ≈ marks a conversion by molar mass, not a printed value.

The subject of series [1] is Mycobacterium tuberculosis. The series can be described thus: Antimycobacterial activity against Mycobacterium tuberculosis H37Rv after 7 days by microbroth dilution method. The class given is functional. To be noted: 168 h. In a few lines:
(§1)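 REMA. 3-week H37Rv culture (2nd generation on Löwenstein–Jensen) vortexed with glass beads, set to 1.0 McFarland in 7H9, diluted 20-fold in 7H9 + OADC. 2-fold dilutions, final 1.6–400 µg/mL, 200 µL wells. 7 days at 35 °C, then resazurin 18 h. Fluorescence ex 520/em 590. MIC where signal plateaued or matched the 1% population control (t test).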
(Dilution methods test growth across graded concentrations, often in twofold steps.)

Series [2] in a line: (§2) Cytotoxicity against human MCF7 cells assessed as reduction in cell viability after 5 days by WST1 assay. The class given is cell-based. To be noted: human, MCF7 cells. In a few lines: (§3)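 MCF-7 cells, 3000 per well, in RPMI + 5% FBS, 0.5% NEAA, 0.5% GlutaMAX and insulin 5 µg/mL. Exposed to serially diluted compound for 5 days. WST-1 incubation 2 h at 37 °C, absorbance read at 450 nm (reference 600 nm). Viability given as % of controls.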
For orientation: Formazan colour is commonly taken as a measure of viable cells.

For a further series, the system named is MCF7. Described as §2. To be noted: Homo sapiens, MCF7, 120 h. The series is classed as cell-based. In a few lines:
as §3

The test system of the next series is Klebsiella pneumoniae. Nature of the series: Antibacterial activity against Klebsiella pneumoniae DSM 11678 after 18 hrs. The class given is functional. To be noted: DSM 11678, 18 h. In a few lines:
(§4)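 Broth microdilution MIC. Gram-negatives grown overnight at 37 °C in Müller-Hinton broth + 1% glucose, pH 7.2; Gram-positives in trypticase soy broth with yeast extract, pH 7.2. Inoculum 5×10^5 cfu/mL final. Serial dilutions from 100 µM down to 0.2 µM, DMSO ≤1%. 18 h at 37 °C, moist; OD600. MIC = lowest concentration completely suppressing growth.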

The subject of series [3] is Mycobacterium tuberculosis. The series can be described thus: Antimycobacterial activity against Mycobacterium tuberculosis H37Rv after 7 days by REMA. The series is classed as functional. To be noted: 168 h. Summed up:
as §1

A short description of series [4]: (§5) Cytotoxicity against human KB-3-1 cells assessed as reduction in cell viability after 5 days by WST1 assay. To be noted: human, KB-3-1 cells. The class given is cell-based. In a few lines:
(§6)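 KB-3-1 or L929 cells, 1500 per well, in DMEM + 5% FBS. Exposed to serially diluted compound for 5 days. WST-1 added, plates incubated at 37 °C (20 min for KB-3-1), absorbance read at 450 nm (reference 600 nm). Viability given as % of controls.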

The next series relates to KB 3-1. The series is described as §5. As to conditions: Homo sapiens, KB 3-1, 120 h. The class given is cell-based. In a few lines:
as §6

The next series concerns Escherichia coli. The series can be described thus: Growth inhibition of Escherichia coli DSM 1116 at 100 uM after 18 hrs relative to control. To be noted: DSM 1116, 18 h, read-out: GI. The class given is functional. Summed up: (§7)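 Gram-negative culture grown overnight at 37 °C in Müller-Hinton broth + 1% glucose, pH 7.2, then tested at 5×10^5 cfu/mL final. Compound at 100 µM from DMSO stock, DMSO ≤1%. Incubated 18 h at 37 °C under moist conditions. OD600 read; value reported as % growth inhibition.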

In a further series the test system is L929. The series can be described thus: (§8) Cytotoxicity against mouse L929 cells assessed as reduction in cell viability after 5 days by WST1 assay. As to conditions: Mus musculus, L929, 120 h. The class given is cell-based. In a few lines:
as §6

A short description of series [5]: as §8. The class given is cell-based. As to conditions: mouse, L929 cells. In a few lines:
as §6

For a further series, the system named is Pseudomonas aeruginosa. Nature of the series: Growth inhibition of Pseudomonas aeruginosa PA7 DSM 24068 at 100 uM after 18 hrs relative to control. The class given is functional. To be noted: PA7 DSM 24068, 18 h, read-out: GI. In a few lines:
as §7

The subject of another series is Acinetobacter baumannii. The series can be described thus: Antibacterial activity against Acinetobacter baumannii DSM 30007 after 18 hrs. The class given is functional. To be noted: DSM 30007, 18 h. Summed up:
as §4

In series [6] the test system is Staphylococcus aureus. The series can be described thus: Antibacterial activity against methicillin-resistant Staphylococcus aureus RKI 11-02670 after 18 hrs. The series is classed as functional. As to conditions: RKI 11-02670, 18 h. Summed up: as §4
A further series concerns Enterococcus faecium. Nature of the series: Antibacterial activity against Enterococcus faecium DSM 20477 after 18 hrs. The series is classed as functional. As to conditions: DSM 20477, 18 h. In a few lines:
as §4

For series [7], the system named is Staphylococcus aureus. The series can be described thus: Antibacterial activity against methicillin-resistant Staphylococcus aureus DSM 11822 after 18 hrs. The series is classed as functional. To be noted: DSM 11822, 18 h. Summed up:
as §4

Series [8] in a line: Cytotoxicity against human FS4-LTM cells assessed as reduction in cell viability after 24 hrs by WST1 assay. The class given is cell-based. In a few lines:
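FS4-LTM conditionally immortalized human fibroblasts, kept without doxycycline for primary-like behaviour, in DMEM + 5% FBS. Exposed to serially diluted compound for 24 h. WST-1 added, plates incubated at 37 °C, absorbance read at 450 nm (reference 600 nm). Viability given as % of controls set to 100%.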

Series [9] relates to Staphylococcus aureus. The series can be described thus: Antibacterial activity against Staphylococcus aureus MLS16 MTCC 2940 after 24 hrs by well diffusion method. To be noted: MLS16 MTCC 2940, 24 h. The class given is functional. In general terms: In agar diffusion tests the substance spreads into inoculated agar from a disc or well.
For another series, the system named is Bacillus subtilis. Nature of the series: Antibacterial activity against Bacillus subtilis MTCC 121 after 24 hrs by well diffusion method. The series is classed as functional. As to conditions: MTCC 121, 24 h.

As usually defined, the MIC is the lowest concentration found to suppress growth. With `O=[N+]([O-])c1ccc(C2=NOC(c3ccc(N4CCC(Oc5ccc(OC(F)(F)F)cc5)CC4)c(F)c3)C2)o1` (stereo not given), the minimum inhibitory concentration (MIC) in series [1] was found to be 0.001 µg/mL (≈ 0.00187 µM).

The IC90 is the point of the concentration-response curve where the effect stands at 90%. One may read the IC50 as the concentration at which inhibition is half-maximal. By EC50 is commonly meant the concentration at which the effect is half-maximal. Low values mean greater potency, high ones weaker potency. For the compound `CC1(C(=O)NC2CCCCC2)CN(S(=O)(=O)c2ccccc2[N+](=O)[O-])CC(=O)N1/N=C/c1ccc([N+](=O)[O-])o1` (stereo not given), the IC90 at 120 h in series [2], in series [4] and in [5] was above 100 µM in each case. The half-maximal inhibitory concentration (IC50) in the series with MCF7 is 12 µM; in the series with KB 3-1 it was 26.7 to 27 µM; with L929, 22.9 to 100 µM; in series [8] (Homo sapiens, FS4-LTM, 24 h) it was 12 to 100 µM. The minimal inhibitory concentration (MIC) was above 100 µM in the series with Klebsiella pneumoniae; 22 µM (≈ 12.4 µg/mL) in series [3]; above 100 µM against Acinetobacter baumannii; 100 µM (≈ 56.3 µg/mL) against Staphylococcus aureus [6]; above 100 µM against Enterococcus faecium; 100 µM (≈ 56.3 µg/mL) with Staphylococcus aureus [7]. Further, the inhibition of growth at 100 µM in the series on Escherichia coli worked out at 88%; in the series on Pseudomonas aeruginosa, 85%. The same compound displayed a concentration for a half-maximal effect (EC50) with Staphylococcus aureus [6] of 75 µM. Moreover, the 90% effect concentration (IC90) at 24 h in series [8] (human, FS4-LTM cells) was above 100 µM.

Turning to `O=C(NCc1cn(-c2ccccc2)nn1)c1ccc([N+](=O)[O-])o1`, the MIC in the series on Staphylococcus aureus [9] amounted to 1.9 µg/mL (≈ 6.06 µM); in the series on Bacillus subtilis it was 7.8 µg/mL (≈ 24.9 µM).
